Activity calls are given as the source filed them. The calls are words filed in the database; no cut-off is given here.
Tests used:
SR = experiment: Cytotoxicity against human SR cells; assay type: functional
[1] = Cytotoxicity against human UACC62 cells; assay type: functional; details: UACC-62
HL-60(TB) = experiment: Cytotoxicity against human HL-60(TB) cells; assay type: functional
MOLT-4 = experiment: Cytotoxicity against human MOLT4 cells; assay type: functional
[2] = Cytotoxicity against human OVCAR3 cells; assay type: functional
T47D = experiment: Cytotoxicity against human T47D cells; assay type: functional
A498 = experiment: Cytotoxicity against human A498 cells; assay type: functional
[3] = Cytotoxicity against human SKOV3 cells; assay type: functional; details: SK-OV-3
NCI-H226 = experiment: Cytotoxicity against human NCI-H226 cells; assay type: functional
Paracentrotus lividus [4] = experiment: Antiproliferative activity in sea urchin embryo assessed as antimitotic activity by measuring cleavage alteration exposed for 8 to 20 mins after fertilization and 45 to 55 mins before first mitotic cycle completion measured 2.5 to […] after fertilization; assay type: functional
[5] = Cytotoxicity against human OVCAR8 cells; assay type: functional
Malme-3M = experiment: Cytotoxicity against human MALME-3M cells; assay type: functional
SW-620 = experiment: Cytotoxicity against human SW620 cells; assay type: functional
MCF7 = experiment: Cytotoxicity against human MCF7 cells; assay type: functional
SK-MEL-2 = experiment: Cytotoxicity against human SK-MEL-2 cells; assay type: functional
NCI-H460 = experiment: Cytotoxicity against human NCI-H460 cells; assay type: functional
SF-268 = experiment: Cytotoxicity against human SF268 cells; assay type: functional
MDA-MB-468 = experiment: Cytotoxicity against human MDA-MB-468 cells; assay type: functional
M14 = experiment: Cytotoxicity against human M14 cells; assay type: functional
MDA-MB-231 = experiment: Cytotoxicity against human MDA-MB-231 cells; assay type: functional
A549 = experiment: Cytotoxicity against human A549 cells; assay type: functional
HCC 2998 = experiment: Cytotoxicity against human HCC2998 cells; assay type: functional
CAKI-1 = experiment: Cytotoxicity against human Caki1 cells; assay type: functional
RXF 393 = experiment: Cytotoxicity against human RXF393 cells; assay type: functional
SK-MEL-5 = experiment: Cytotoxicity against human SK-MEL-5 cells; assay type: functional
ACHN = experiment: Cytotoxicity against human ACHN cells; assay type: functional
NCI-H522 = experiment: Cytotoxicity against human NCI-H522 cells; assay type: functional
LOX IMVI = experiment: Cytotoxicity against human LOXIMVI cells; assay type: functional
NCI-H322M = experiment: Cytotoxicity against human NCI-H322M cells; assay type: functional
[6] = Cytotoxicity against human PC3 cells; assay type: functional; details: PC-3
COLO 205 = experiment: Cytotoxicity against human COLO205 cells; assay type: functional
[7] = Cytotoxicity against human UO31 cells; assay type: functional; details: UO-31
SN12C = experiment: Cytotoxicity against human SN12C cells; assay type: functional
U-251 = experiment: Cytotoxicity against human U251 cells; assay type: functional
[8] = Cytotoxicity against human OVCAR5 cells; assay type: functional; details: OVCAR-5
CCRF-CEM = experiment: Cytotoxicity against human CCRF-CEM cells; assay type: functional
[9] = Cytotoxicity against human HCT116 cells; assay type: functional; details: HCT-116
KM12 = experiment: Cytotoxicity against human KM12 cells; assay type: functional
BT-549 = experiment: Cytotoxicity against human BT549 cells; assay type: functional
HT-29 = experiment: Cytotoxicity against human HT-29 cells; assay type: functional
[10] = Cytotoxicity against human UACC257 cells; assay type: functional; details: UACC-257
TK-10 = experiment: Cytotoxicity against human TK10 cells; assay type: functional
[11] = Cytotoxicity against human NCI60 cells; assay type: functional
IGROV-1 = experiment: Cytotoxicity against human IGROV1 cells; assay type: functional
HOP-62 = experiment: Cytotoxicity against human HOP62 cells; assay type: functional
HOP-92 = experiment: Cytotoxicity against human HOP92 cells; assay type: functional
[12] = Cytotoxicity against human OVCAR4 cells; assay type: functional; details: OVCAR-4
[13] = Cytotoxicity against human Hs578T cells; assay type: functional; details: Hs-578T
786-0 = experiment: Cytotoxicity against human 786-0 cells; assay type: functional
[14] = Cytotoxicity against human HCT15 cells; assay type: functional; details: HCT-15
SNB-19 = experiment: Cytotoxicity against human SNB19 cells; assay type: functional
DU-145 = experiment: Cytotoxicity against human DU145 cells; assay type: functional
Paracentrotus lividus [15] = experiment: Antiproliferative activity in sea urchin embryo assessed as destabilization of microtubule by measuring embryo spinning after 15 mins to 20 hrs; assay type: functional
MDA-MB-435 = experiment: Cytotoxicity against human MDA-MB-435 cells; assay type: functional
SNB-75 = experiment: Cytotoxicity against human SNB75 cells; assay type: functional
SK-MEL-28 = experiment: Cytotoxicity against human SK-MEL-28 cells; assay type: functional
Paracentrotus lividus [16] = experiment: Antiproliferative activity in sea urchin embryo assessed as antimitotic activity by measuring cleavage arrest exposed for 8 to 20 mins after fertilization and 45 to 55 mins before first mitotic cycle completion measured 2.5 to […] after fertilization; assay type: functional
Paracentrotus lividus [17] = experiment: Antiproliferative activity in sea urchin embryo assessed as destabilization of microtubule by tuberculate eggs after 15 mins to 20 hrs; assay type: functional, organism-based
K562 = experiment: Cytotoxicity against human K562 cells; assay type: functional
NCI-H23 = experiment: Cytotoxicity against human NCI-H23 cells; assay type: functional
[18] = Cytotoxicity against human NCI-ADR-RES cells; assay type: functional
RPMI-8226 = experiment: Cytotoxicity against human RPMI8226 cells; assay type: functional
SF-539 = experiment: Cytotoxicity against human SF539 cells; assay type: functional
Tubulin = Tubulin (Bos taurus, UniProt Q6B856+Q862L2+Q862F3); experiment: Inhibition of bovine tubulin polymerization by turbidity assay; assay type: protein assay
[19] = Cytotoxicity against human NCI60 cells assessed as cell growth at 10 uM; assay type: functional; details: read-out: Activity
Outline: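 NCI60 panel screened by the NCI Developmental Therapeutics Program at a single 10 µM concentration; mean cell growth percent reported.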

## COc1cccc(Cn2c(-c3nonc3N)nc3ccccc32)c1
SR
  GI50: 263 nM
[1]
  GI50: 513 nM
HL-60(TB)
  GI50: 263 nM
MOLT-4
  GI50: 724 nM
[2]; OVCAR-3, read-out: pGI50 (converted)
  GI50: 263 nM
T47D
  GI50: 501 nM
A498
  GI50: 275 nM
[3]
  GI50: 437 nM
NCI-H226
  GI50: 525 nM
Paracentrotus lividus [4]
  EC: 0.2 µM
[5]; OVCAR-8, read-out: pGI50 (converted)
  GI50: 525 nM
Malme-3M
  GI50: 525 nM
SW-620
  GI50: 363 nM
MCF7
  GI50: 398 nM
SK-MEL-2
  GI50: 288 nM
NCI-H460
  GI50: 363 nM
SF-268
  GI50: 759 nM
MDA-MB-468
  GI50: 240 nM
M14
  GI50: 275 nM
MDA-MB-231
  GI50: 955 nM
A549
  GI50: 617 nM
HCC 2998
  GI50: 1170 nM
CAKI-1
  GI50: 417 nM
RXF 393; read-out: pGI50 (converted)
  GI50: 275 nM
SK-MEL-5
  GI50: 331 nM
ACHN
  GI50: 550 nM
NCI-H522
  GI50: 229 nM
LOX IMVI
  GI50: 537 nM
NCI-H322M
  GI50: 871 nM
[6]
  GI50: 447 nM
COLO 205
  GI50: 372 nM
[7]
  GI50: 589 nM
SN12C
  GI50: 646 nM
U-251
  GI50: 437 nM
[8]
  GI50: 550 nM
CCRF-CEM
  GI50: 339 nM
[9]
  GI50: 389 nM
KM12
  GI50: 501 nM
BT-549
  GI50: 363 nM
HT-29
  GI50: 316 nM
[10]
  GI50: 316 nM
TK-10
  GI50: 724 nM
[11]
  GI50: 457 nM
IGROV-1
  GI50: 603 nM
HOP-62
  GI50: 468 nM
HOP-92
  GI50: 372 nM
[12]
  GI50: 8710 nM
[13]
  GI50: 339 nM
786-0
  GI50: 437 nM
[14]
  GI50: 380 nM
SNB-19
  GI50: 741 nM
DU-145
  GI50: 603 nM
Paracentrotus lividus [15]
  EC: >5 µM
MDA-MB-435; read-out: pGI50 (converted)
  GI50: 182 nM
SNB-75
  GI50: 295 nM
SK-MEL-28
  GI50: 813 nM
Paracentrotus lividus [16]
  EC: 2 µM
Paracentrotus lividus [17]
  Activity: Active
K562
  GI50: 347 nM
NCI-H23
  GI50: 832 nM
[18]; read-out: pGI50 (converted)
  GI50: 316 nM
RPMI-8226
  GI50: 363 nM
SF-539; read-out: pGI50 (converted)
  GI50: 214 nM

## Nc1nonc1-c1nc2ccccc2n1Cc1cccc2ccccc12
Tubulin
  IC50: 7030 nM

## CC[C@]1(O)C[C@@H]2CN(CCc3c([nH]c4ccccc34)[C@@](C(=O)OC)(c3cc4c(cc3OC)N(C)[C@H]3[C@@](O)(C(=O)OC)[C@H](OC(C)=O)[C@]5(CC)C=CCN6CC[C@]43[C@@H]65)C2)C1 [VINBLASTINE]
[2]; OVCAR-3
  TGI: 1.6 nM
[2]; OVCAR-3, read-out: GI50
  GI50: 0.3 nM
[2]; OVCAR-3, read-out: LC50 (the source's name)
  CC50: 500 nM
Paracentrotus lividus [4]
  EC: 0.1 µM
[5]; OVCAR-8
  TGI: 320 nM
[5]; OVCAR-8, read-out: GI50
  GI50: 1.6 nM
[5]; OVCAR-8, read-out: LC50 (the source's name)
  CC50: 2000 nM
RXF 393
  TGI: 50 nM
RXF 393; read-out: GI50
  GI50: 1 nM
[11]
  GI50: 1.37 nM
Paracentrotus lividus [15]
  EC: 2 µM
MDA-MB-435
  TGI: 0.25 nM
MDA-MB-435; read-out: GI50
  GI50: 0.25 nM
MDA-MB-435; read-out: LC50 (the source's name)
  CC50: 1 nM
Paracentrotus lividus [16]
  EC: 0.2 µM
Paracentrotus lividus [17]
  Activity: Active
[18]
  TGI: 790 nM
[18]; read-out: GI50
  GI50: 100 nM
SF-539
  TGI: 2.5 nM
SF-539; read-out: GI50
  GI50: 0.6 nM

## Nc1nonc1-c1nc2ccccc2n1Cc1ccc(F)cc1
Paracentrotus lividus [4]
  EC: 2 µM
[11]
  GI50: 8910 nM
Paracentrotus lividus [15]
  EC: >4 µM
Paracentrotus lividus [16]
  EC: >4 µM

## COc1cc2c(c(OC)c1OC)-c1ccc(OC)c(=O)cc1[C@@H](NC(C)=O)CC2 [COLCHICINE]
Paracentrotus lividus [4]
  EC: 50 µM
[11]
  GI50: 132 nM
Paracentrotus lividus [15]
  EC: 50 µM
Paracentrotus lividus [16]
  EC: 100 µM
Paracentrotus lividus [17]
  Activity: Active

## Nc1nonc1-c1nc2ccccc2n1Cc1cccc(F)c1
Paracentrotus lividus [4]
  EC: 0.5 µM
Tubulin
  IC50: 7900 nM
Paracentrotus lividus [15]
  EC: >4 µM
Paracentrotus lividus [16]
  EC: >4 µM

## Nc1nonc1-c1nc2ccccc2n1Cc1cccc(C(F)(F)F)c1
Tubulin
  IC50: 13270 nM

## N#CCCNc1nonc1-c1nc2ccccc2n1CC(=O)c1ccc(N)cc1 [AVANBULIN]
[11]
  GI50: 6.5 nM

## COc1cccc(Cn2c(-c3nonc3NC(C)=O)nc3ccccc32)c1
Paracentrotus lividus [4]
  EC: 1 µM
[11]
  GI50: 3980 nM
Paracentrotus lividus [15]
  EC: >4 µM
Paracentrotus lividus [16]
  EC: >4 µM

## Nc1nonc1-c1nc2ccccc2n1Cc1nnn[nH]1
Paracentrotus lividus [4]
  EC: >4 µM
[19]
  growth at 10 µM: 103%
Paracentrotus lividus [15]
  EC: >4 µM
Paracentrotus lividus [16]
  EC: >4 µM

Source: ChEMBL document CHEMBL3421596, “A facile synthesis and microtubule-destabilizing properties of 4-(1H-benzo[d]imidazol-2-yl)-furazan-3-amines” (Eur J Med Chem, 2015)
